# Experiments:
# [1] = molecular target: Cyclin-dependent kinase-like 5 (Homo sapiens) (UniProt O76039); assay: Binding affinity to wild-type human partial length CDKL5 (M1 to S337 residues) expressed in mammalian expression system assessed as residual binding level at 1 uM by Kinomescan method relative to control
# [2] = molecular target: Mitogen-activated protein kinase 15 (Homo sapiens) (UniProt Q8TD08); assay: Binding affinity to wild-type human partial length ERK8 (M1 to P437 residues) expressed in bacterial expression system assessed as residual binding level at 1 uM by Kinomescan method relative to control
# Chain of Mitogen-activated protein kinase 15 (Homo sapiens) (Q8TD08 whole entry, the tested form may be a part): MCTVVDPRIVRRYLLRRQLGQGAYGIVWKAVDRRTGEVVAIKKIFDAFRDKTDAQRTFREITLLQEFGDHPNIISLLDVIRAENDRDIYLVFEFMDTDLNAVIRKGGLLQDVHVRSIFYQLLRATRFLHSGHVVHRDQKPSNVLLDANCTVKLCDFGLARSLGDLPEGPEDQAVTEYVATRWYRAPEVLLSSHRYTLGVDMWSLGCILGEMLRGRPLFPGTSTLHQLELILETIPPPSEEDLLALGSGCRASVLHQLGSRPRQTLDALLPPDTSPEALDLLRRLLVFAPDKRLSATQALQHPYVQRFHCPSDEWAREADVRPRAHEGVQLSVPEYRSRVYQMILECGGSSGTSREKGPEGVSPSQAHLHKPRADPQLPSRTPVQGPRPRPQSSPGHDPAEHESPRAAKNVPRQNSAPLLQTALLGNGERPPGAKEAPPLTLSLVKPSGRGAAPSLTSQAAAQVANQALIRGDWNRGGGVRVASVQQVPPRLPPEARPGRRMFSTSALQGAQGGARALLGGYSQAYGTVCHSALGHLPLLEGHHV
# [3] = Half life in B6 mouse at 5 mg/kg, ip; type: ADME, organism-based; settings: in vivo
# In short: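 PK in B6 mice. Single 5 mg/kg intraperitoneal dose in 5% DMSO/95% D5W. Half-life and AUC reported.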
# [4] = molecular target: Cyclin-dependent kinase 17 (Homo sapiens) (UniProt Q00537); assay: Binding affinity to wild-type human full length PCTK2 (M1 to F523 residues) expressed in bacterial expression system assessed as residual binding level at 1 uM by Kinomescan method relative to control
# In short: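 Active-site-directed competition binding panel (KinomeScan) covering 468 kinases. Test agent was screened at 1 μM. The read-out is the remaining kinase signal expressed relative to a DMSO control. Scores above 35%, taken as weak binding, were not reported.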
# [5] = molecular target: G protein-coupled receptor kinase 3 (Homo sapiens) (UniProt P35626); assay: Binding affinity to wild-type human full length GRK3 (M1 to L688 residues) expressed in mammalian expression system assessed as residual binding level at 1 uM by Kinomescan method relative to control
# In short: (§1)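 Active-site-directed KinomeScan competition binding panel covering 468 kinases, compound tested at 1 μM. Each readout is the kinase signal remaining with compound, expressed as a percentage of the DMSO control. […]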
# [6] = molecular target: Calcium/calmodulin-dependent protein kinase kinase 2 (Homo sapiens) (UniProt Q96RR4); assay: Binding affinity to wild-type human partial length CAMKK2 (D65 to V471 residues) expressed in bacterial expression system assessed as residual binding level at 1 uM by Kinomescan method relative to control
# [7] = molecular target: Ephrin type-A receptor 5 (Homo sapiens) (UniProt P54756); assay: Binding affinity to wild-type human partial length EPHA5 (T627 to V930 residues) expressed in bacterial expression system assessed as residual binding level at 1 uM by Kinomescan method relative to control
# Chain of Ephrin type-A receptor 5 (Homo sapiens) (P54756 whole entry, the tested form may be a part): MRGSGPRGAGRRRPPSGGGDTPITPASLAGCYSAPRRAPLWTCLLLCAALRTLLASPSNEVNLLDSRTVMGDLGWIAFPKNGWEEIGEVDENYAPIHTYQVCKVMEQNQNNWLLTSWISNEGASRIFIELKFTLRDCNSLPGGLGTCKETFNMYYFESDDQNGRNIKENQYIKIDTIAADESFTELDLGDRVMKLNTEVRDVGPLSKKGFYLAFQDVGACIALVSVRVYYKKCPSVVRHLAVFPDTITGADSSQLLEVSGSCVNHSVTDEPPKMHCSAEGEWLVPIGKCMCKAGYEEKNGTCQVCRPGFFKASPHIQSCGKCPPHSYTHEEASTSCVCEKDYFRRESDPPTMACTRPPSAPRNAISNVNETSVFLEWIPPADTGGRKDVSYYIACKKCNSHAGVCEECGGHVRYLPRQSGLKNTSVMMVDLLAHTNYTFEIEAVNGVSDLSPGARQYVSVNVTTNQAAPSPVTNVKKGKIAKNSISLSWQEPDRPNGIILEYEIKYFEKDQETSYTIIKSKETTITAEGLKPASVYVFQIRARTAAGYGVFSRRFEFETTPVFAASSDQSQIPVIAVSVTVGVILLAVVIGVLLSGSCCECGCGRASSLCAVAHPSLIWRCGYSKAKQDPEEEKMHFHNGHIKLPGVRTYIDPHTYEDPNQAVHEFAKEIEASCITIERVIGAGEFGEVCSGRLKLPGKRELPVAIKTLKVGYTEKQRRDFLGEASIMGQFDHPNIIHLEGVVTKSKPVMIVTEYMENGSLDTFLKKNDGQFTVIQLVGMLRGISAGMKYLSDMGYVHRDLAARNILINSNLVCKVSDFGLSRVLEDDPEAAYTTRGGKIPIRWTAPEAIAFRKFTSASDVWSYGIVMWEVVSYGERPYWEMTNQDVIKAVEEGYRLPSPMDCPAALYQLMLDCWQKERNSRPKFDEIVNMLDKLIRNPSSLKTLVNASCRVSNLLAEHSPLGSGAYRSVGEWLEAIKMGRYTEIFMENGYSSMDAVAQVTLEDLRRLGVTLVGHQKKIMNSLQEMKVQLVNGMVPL
# In short: (§2)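 Active-site-directed competition binding panel of 468 kinases (KinomeScan), compound at 1 μM. The read-out is kinase remaining bound, given as a percentage of the DMSO control. […]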
# [8] = system: Epidermal growth factor receptor (Homo sapiens), P00533 [UNDEFINED MUTATION]; assay: Binding affinity to human partial length EGFR S752-I759del mutant expressed in bacterial expression system assessed as residual binding level at 1 uM by Kinomescan method relative to control
# In short: (§3)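 KinomeScan active site-directed competition binding panel (468 kinases), compound tested at 1 μM. Result expressed as remaining kinase signal versus DMSO control (percent of control).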
# [9] = molecular target: Serine/threonine-protein kinase D2 (Homo sapiens) (UniProt Q9BZL6); assay: Binding affinity to wild-type human partial length PRKD2 (A519 to E838 residues) expressed in bacterial expression system assessed as residual binding level at 1 uM by Kinomescan method relative to control; in short: as §2
# [10] = molecular target: Cyclin-dependent kinase 7 (Homo sapiens) (UniProt P50613); assay: Binding affinity to wild-type human full length CDK7 (M1 to L344 residues) expressed in mammalian expression system assessed as residual binding level at 1 uM by Kinomescan method relative to control; in short: as §1
# Chain of Cyclin-dependent kinase 7 (Homo sapiens) (P50613 whole entry, the tested form may be a part): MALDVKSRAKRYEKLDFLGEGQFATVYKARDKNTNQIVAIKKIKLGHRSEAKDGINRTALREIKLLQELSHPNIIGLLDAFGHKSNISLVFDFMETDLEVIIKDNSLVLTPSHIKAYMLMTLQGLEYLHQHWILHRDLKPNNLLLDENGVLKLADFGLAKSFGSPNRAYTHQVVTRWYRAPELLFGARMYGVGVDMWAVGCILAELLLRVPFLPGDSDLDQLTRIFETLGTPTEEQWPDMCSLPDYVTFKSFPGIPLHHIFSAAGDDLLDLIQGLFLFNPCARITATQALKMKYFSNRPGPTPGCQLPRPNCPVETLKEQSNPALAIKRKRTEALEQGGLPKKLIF
# [11] = system: Epidermal growth factor receptor (Homo sapiens), P00533 [L858R]; assay: Binding affinity to human partial length EGFR L858R mutant (R669 to V1011 residues) expressed in bacterial expression system assessed as residual binding level at 1 uM by Kinomescan method relative to control; in short: as §3
# [12] = molecular target: Tyrosine-protein kinase receptor UFO (Homo sapiens) (UniProt P30530); assay: Binding affinity to wild-type human partial length AXL (R497 to Y821 residues) expressed in bacterial expression system assessed as residual binding level at 1 uM by Kinomescan method relative to control
# Chain of Tyrosine-protein kinase receptor UFO (Homo sapiens) (P30530 whole entry, the tested form may be a part): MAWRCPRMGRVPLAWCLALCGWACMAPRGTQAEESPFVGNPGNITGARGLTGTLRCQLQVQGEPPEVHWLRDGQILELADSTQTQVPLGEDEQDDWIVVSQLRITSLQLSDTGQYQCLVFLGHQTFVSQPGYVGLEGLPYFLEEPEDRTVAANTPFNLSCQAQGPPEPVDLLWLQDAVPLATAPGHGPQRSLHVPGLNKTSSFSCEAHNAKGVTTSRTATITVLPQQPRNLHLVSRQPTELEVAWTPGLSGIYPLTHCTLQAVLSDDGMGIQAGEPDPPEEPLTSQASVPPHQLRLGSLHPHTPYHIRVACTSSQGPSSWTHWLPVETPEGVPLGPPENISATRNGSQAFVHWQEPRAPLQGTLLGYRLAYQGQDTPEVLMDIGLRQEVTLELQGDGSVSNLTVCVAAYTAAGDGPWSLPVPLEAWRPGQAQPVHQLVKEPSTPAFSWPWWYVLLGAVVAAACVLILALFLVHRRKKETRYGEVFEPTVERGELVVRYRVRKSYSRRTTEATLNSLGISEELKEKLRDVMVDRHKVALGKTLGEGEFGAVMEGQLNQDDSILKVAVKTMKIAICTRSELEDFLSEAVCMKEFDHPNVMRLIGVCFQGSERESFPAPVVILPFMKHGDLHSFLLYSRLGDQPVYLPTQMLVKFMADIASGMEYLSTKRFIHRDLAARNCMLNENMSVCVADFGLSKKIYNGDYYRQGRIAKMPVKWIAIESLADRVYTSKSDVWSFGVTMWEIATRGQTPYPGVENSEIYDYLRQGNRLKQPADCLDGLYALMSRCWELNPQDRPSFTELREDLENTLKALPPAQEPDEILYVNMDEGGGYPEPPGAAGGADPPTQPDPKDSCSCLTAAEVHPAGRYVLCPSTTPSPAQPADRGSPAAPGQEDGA
# [13] = molecular target: Glycogen synthase kinase-3 beta (Homo sapiens) (UniProt P49841); assay: Binding affinity to wild-type human full length GSK3B (M1 to T433 residues) expressed in mammalian expression system assessed as residual binding level at 1 uM by Kinomescan method relative to control
# In short: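 KinomeScan, an active site-directed competition binding panel of 468 kinases. The test compound was at 1 μM. The readout is remaining kinase binding as a percentage of the DMSO control. Scores above 35% were treated as weak binding and not listed.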
# [14] = molecular target: Bone morphogenetic protein receptor type-1B (Homo sapiens) (UniProt O00238); assay: Binding affinity to wild-type human partial length BMPR1B (D178 to L502 residues) expressed in mammalian expression system assessed as residual binding level at 1 uM by Kinomescan method relative to control
# [15] = molecular target: TRAF2 and NCK-interacting protein kinase (Homo sapiens) (UniProt Q9UKE5); assay: Binding affinity to wild-type human partial length TNIK (D4 to K311 residues) expressed in bacterial expression system assessed as residual binding level at 1 uM by Kinomescan method relative to control
# [16] = system: Tyrosine-protein kinase ABL1 (Homo sapiens), P00519 [F317I]; assay: Binding affinity to human phosphorylated ABL1 F317I mutant (S229 to K512 residues) expressed in mammalian expression system assessed as residual binding level at 1 uM by Kinomescan method relative to control; in short: as §3
# [17] = system: Tyrosine-protein kinase ABL1 (Homo sapiens), P00519 [T315I]; assay: Binding affinity to human phosphorylated ABL1 T315I mutant (S229 to K512 residues) expressed in mammalian expression system assessed as residual binding level at 1 uM by Kinomescan method relative to control; in short: as §1
# [18] = system: Mast/stem cell growth factor receptor Kit (Homo sapiens), P10721 [UNDEFINED MUTATION]; assay: Binding affinity to human partial length KIT V559D/V654 double mutant (Y545 to D952 residues) expressed in bacterial expression system assessed as residual binding level at 1 uM by Kinomescan method relative to control; in short: as §3
# Chain of Mast/stem cell growth factor receptor Kit (Homo sapiens), P10721 [UNDEFINED MUTATION] (P10721 whole entry, looked up, stated change not applied, the tested form may be a part): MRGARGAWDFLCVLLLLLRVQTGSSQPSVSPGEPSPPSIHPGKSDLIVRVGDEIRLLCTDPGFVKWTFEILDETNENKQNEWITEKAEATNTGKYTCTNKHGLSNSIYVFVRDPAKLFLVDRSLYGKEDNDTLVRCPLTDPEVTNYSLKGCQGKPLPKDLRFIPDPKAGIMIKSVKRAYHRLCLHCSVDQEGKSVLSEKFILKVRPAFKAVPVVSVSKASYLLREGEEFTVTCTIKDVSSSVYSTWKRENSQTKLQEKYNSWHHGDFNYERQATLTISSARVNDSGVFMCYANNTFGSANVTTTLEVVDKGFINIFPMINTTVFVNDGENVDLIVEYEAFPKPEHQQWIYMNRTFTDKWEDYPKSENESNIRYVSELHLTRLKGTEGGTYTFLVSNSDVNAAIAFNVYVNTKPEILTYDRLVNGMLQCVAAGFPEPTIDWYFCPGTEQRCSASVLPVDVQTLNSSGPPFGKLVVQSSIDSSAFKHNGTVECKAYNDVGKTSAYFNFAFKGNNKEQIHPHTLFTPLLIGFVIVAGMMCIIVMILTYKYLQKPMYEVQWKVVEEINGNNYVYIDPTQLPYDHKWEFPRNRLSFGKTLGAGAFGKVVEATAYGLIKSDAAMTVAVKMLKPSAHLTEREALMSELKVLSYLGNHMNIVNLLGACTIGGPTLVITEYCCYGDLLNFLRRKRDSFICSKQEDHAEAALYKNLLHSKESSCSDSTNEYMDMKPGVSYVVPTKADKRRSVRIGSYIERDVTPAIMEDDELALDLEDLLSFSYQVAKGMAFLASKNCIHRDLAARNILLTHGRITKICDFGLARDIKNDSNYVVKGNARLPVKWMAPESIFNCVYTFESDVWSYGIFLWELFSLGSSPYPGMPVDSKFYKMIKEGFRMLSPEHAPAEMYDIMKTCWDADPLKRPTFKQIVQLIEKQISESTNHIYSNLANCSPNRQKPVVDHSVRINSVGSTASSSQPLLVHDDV
# [19] = molecular target: Dual specificity tyrosine-phosphorylation-regulated kinase 1A (Homo sapiens) (UniProt Q13627); assay: Binding affinity to wild-type human partial length DYRK1A (H129 to S509 residues) expressed in mammalian expression system assessed as residual binding level at 1 uM by Kinomescan method relative to control
# [20] = molecular target: Serine/threonine-protein kinase BRSK1 (Homo sapiens) (UniProt Q8TDC3); assay: Binding affinity to wild-type human partial length BRSK1 (M1 to E754 residues) expressed in bacterial expression system assessed as residual binding level at 1 uM by Kinomescan method relative to control
# [21] = molecular target: Tyrosine-protein kinase Lyn (Homo sapiens) (UniProt P07948); assay: Binding affinity to wild-type human partial length LYN (C219 to Q511 residues) expressed in bacterial expression system assessed as residual binding level at 1 uM by Kinomescan method relative to control; in short: as §2
# Chain of Cyclin-dependent kinase-like 5 (Homo sapiens) (O76039 whole entry, the tested form may be a part): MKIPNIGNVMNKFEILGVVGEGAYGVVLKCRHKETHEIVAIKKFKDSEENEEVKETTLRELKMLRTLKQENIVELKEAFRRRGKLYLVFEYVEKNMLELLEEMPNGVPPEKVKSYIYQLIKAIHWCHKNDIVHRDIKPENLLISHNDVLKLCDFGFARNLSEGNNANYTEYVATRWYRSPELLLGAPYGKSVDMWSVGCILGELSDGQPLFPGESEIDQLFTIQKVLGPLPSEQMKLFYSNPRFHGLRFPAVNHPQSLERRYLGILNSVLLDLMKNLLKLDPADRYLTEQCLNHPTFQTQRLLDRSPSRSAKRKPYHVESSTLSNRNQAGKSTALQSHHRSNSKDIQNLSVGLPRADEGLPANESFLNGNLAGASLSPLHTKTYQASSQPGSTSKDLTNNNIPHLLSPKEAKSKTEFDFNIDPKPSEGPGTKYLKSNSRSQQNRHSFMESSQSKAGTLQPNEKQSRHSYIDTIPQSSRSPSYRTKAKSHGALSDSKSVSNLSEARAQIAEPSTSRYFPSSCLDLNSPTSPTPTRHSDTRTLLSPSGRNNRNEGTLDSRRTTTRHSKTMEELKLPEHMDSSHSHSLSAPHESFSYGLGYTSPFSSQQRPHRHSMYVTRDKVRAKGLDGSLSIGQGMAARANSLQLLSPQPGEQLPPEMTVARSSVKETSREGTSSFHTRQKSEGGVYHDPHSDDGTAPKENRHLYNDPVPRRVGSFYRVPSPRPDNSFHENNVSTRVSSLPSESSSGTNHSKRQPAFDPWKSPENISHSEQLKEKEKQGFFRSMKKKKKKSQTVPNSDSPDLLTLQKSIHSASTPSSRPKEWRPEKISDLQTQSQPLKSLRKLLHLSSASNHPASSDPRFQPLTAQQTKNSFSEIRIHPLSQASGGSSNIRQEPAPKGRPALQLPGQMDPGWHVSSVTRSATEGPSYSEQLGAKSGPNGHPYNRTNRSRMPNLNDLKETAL
smiles,measurement,setting,value
C=CC(=O)Nc1ccccc1Nc1nc(Nc2ccc(N3CCN(C)CC3)cc2)ncc1C(=O)Nc1c(C)cccc1Cl,Activity,[1],100%
same,Activity,[2],100%
same,half-life,[3],1.29 h
same,Activity,[4],100%
same,Activity,[5],100%
same,Activity,[6],100%
same,Activity,[7],78%
same,Activity,[8],92%
same,Activity,[9],99%
same,Activity,[10],100%
same,Activity,[11],62%
same,Activity,[12],100%
same,Activity,[13],98%
same,Activity,[14],100%
same,Activity,[15],100%
same,Activity,[16],6.9%
same,Activity,[17],100%
same,Activity,[18],100%
same,Activity,[19],100%
same,Activity,[20],100%
same,Activity,[21],2.8%

# — ChEMBL document CHEMBL4354843, “Structure-Based Design of a Potent and Selective Covalent Inhibitor for SRC Kinase That Targets a P-Loop Cysteine” (J Med Chem, 2020)
